One experiment concerns the target Protease (Human immunodeficiency virus 1, UniProt Q9YQ12). Briefly: Inhibition of wild type HIV-1 NL4-3 protease expressed in Escherichia coli Rosetta (DE3)pLysS using Ac-Thr-Ile-Nle-Nle-Gln-Arg-NH2 as substrate by fluorescence assay.
Details: not given
Sequence of Protease (Q9YQ12 whole entry): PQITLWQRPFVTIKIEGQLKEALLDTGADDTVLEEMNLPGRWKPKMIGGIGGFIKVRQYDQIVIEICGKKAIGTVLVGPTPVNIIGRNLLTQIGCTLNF
The Ki is a measure of affinity in units of concentration, obtained from inhibition or displacement. Low readings indicate tighter binding, high ones weaker binding. `COc1ccc(S(=O)(=O)N(CC(C)C)C[C@@H](O)[C@H](Cc2ccccc2)NC(=O)O[C@H]2C[C@H]3CO[C@H]4CCC[C@@H]2[C@@H]34)cc1` returned a Ki of 0.45 nM.
`CC(C)CN(C[C@@H](O)[C@H](Cc1cc(F)cc(F)c1)NC(=O)O[C@H]1CC2CO[C@H]3OCC[C@@H]1[C@@H]23)S(=O)(=O)c1ccc2nc(NC3CC3)sc2c1` (stereo partly drawn) had a Ki of 0.012 nM.
`CC(C)CN(C[C@@H](O)[C@H](Cc1ccccc1)NC(=O)O[C@H]1CC2CO[C@H]3OCC[C@@H]1[C@@H]23)S(=O)(=O)c1ccc2nc(NC3CC3)sc2c1` (stereo partly drawn): the affinity corresponds to a Ki of 0.01 nM.
On the same count and under the same terms, to `COc1ccc(S(=O)(=O)N(CC(C)C)C[C@@H](O)[C@H](Cc2ccccc2)NC(=O)O[C@H]2C[C@@H]3CO[C@@H]4OC[C@H]2[C@H]34)cc1` belongs 0.05 nM.

In a further experiment the test system is Human immunodeficiency virus 1. Description: Antiviral activity against HIV-1 LAI infected in human MT2 cells. Type of experiment: functional, organism-based. The settings on record: Human immunodeficiency virus 1, LAI.
The term IC50 denotes the concentration that gives 50% inhibition. As to `COc1ccc(S(=O)(=O)N(CC(C)C)C[C@@H](O)[C@H](Cc2ccccc2)NC(=O)O[C@H]2C[C@H]3CO[C@H]4CCC[C@@H]2[C@@H]34)cc1`, the IC50 is > 1000 nM.
The same measure, in the same setting: then `CC(C)CN(C[C@@H](O)[C@H](Cc1cc(F)cc(F)c1)NC(=O)O[C@H]1CC2CO[C@H]3OCC[C@@H]1[C@@H]23)S(=O)(=O)c1ccc2nc(NC3CC3)sc2c1` (stereo partly drawn), with 0.023 nM; and `CC(C)CN(C[C@@H](O)[C@H](Cc1ccccc1)NC(=O)O[C@H]1CC2CO[C@H]3OCC[C@@H]1[C@@H]23)S(=O)(=O)c1ccc2nc(NC3CC3)sc2c1` (stereo partly drawn), with 1.4 nM; and `COc1ccc(S(=O)(=O)N(CC(C)C)C[C@@H](O)[C@H](Cc2ccccc2)NC(=O)O[C@H]2C[C@@H]3CO[C@@H]4OC[C@H]2[C@H]34)cc1`, with 21 nM.

Another experiment deals with Human immunodeficiency virus 1. Briefly: Antiviral activity against wild type HIV1 NL4-3 infected in human MT4 cells assessed as reduction in p24 Gag protein production after 7 days by chemiluminescent enzyme immunoassay. It is filed as functional, organism-based. The settings on record: Human immunodeficiency virus 1, NL4-3, MT4, 168 h.
By EC50 is commonly meant the concentration giving half of the maximal effect. With `CC(C)CN(C[C@@H](O)[C@H](Cc1ccccc1)NC(=O)O[C@H]1CCOC1)S(=O)(=O)c1ccc(N)cc1`, the EC50 stood at 87 nM.
`CC(C)CN(C[C@@H](O)[C@H](Cc1cc(F)cc(F)c1)NC(=O)O[C@H]1CC2CO[C@H]3OCC[C@@H]1[C@@H]23)S(=O)(=O)c1ccc2nc(NC3CC3)sc2c1` (stereo partly drawn): the EC50 is 2 nM.
As for `COC(=O)N[C@H](C(=O)N[C@@H](Cc1ccccc1)[C@@H](O)CN(Cc1ccc(-c2ccccn2)cc1)NC(=O)[C@@H](NC(=O)OC)C(C)(C)C)C(C)(C)C` [ATAZANAVIR], the EC50 is 3.3 nM.

Another experiment concerns Human immunodeficiency virus 1. Briefly: Antiviral activity against ATV resistant HIV1 harboring protease L23I/E34Q/K43I/M46I/I50L/G51A/L63P/A71V/V82A/T91A mutant infected in human MT4 cells assessed as reduction in p24 Gag protein production after 7 days by chemiluminescent enzyme immunoassay. It is filed as functional, organism-based. The settings on record: Human immunodeficiency virus 1, MT4, 168 h. In a few lines:
(§1)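 Variants had been selected by passaging HIV-1 NL4-3 in MT-4 cells under increasing PI concentrations (up to 5 μM). Assays were run in duplicate; values are means (± S.D.) of two independent experiments.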
For `CC(C)CN(C[C@@H](O)[C@H](Cc1ccccc1)NC(=O)O[C@H]1CO[C@H]2OCC[C@H]21)S(=O)(=O)c1ccc(N)cc1`, the EC50 was 24 nM.
Turning to `CC(C)CN(C[C@@H](O)[C@H](Cc1ccccc1)NC(=O)O[C@H]1CCOC1)S(=O)(=O)c1ccc(N)cc1`, the EC50 is > 1000 nM.
Take `CC(C)CN(C[C@@H](O)[C@H](Cc1cc(F)cc(F)c1)NC(=O)O[C@H]1CC2CO[C@H]3OCC[C@@H]1[C@@H]23)S(=O)(=O)c1ccc2nc(NC3CC3)sc2c1` (stereo partly drawn): the EC50 worked out at 1.5 nM.
Turning to `COC(=O)N[C@H](C(=O)N[C@@H](Cc1ccccc1)[C@@H](O)CN(Cc1ccc(-c2ccccn2)cc1)NC(=O)[C@@H](NC(=O)OC)C(C)(C)C)C(C)(C)C` [ATAZANAVIR], the EC50 was > 1000 nM.
Still for that read-out and setting: to `Cc1cccc(C)c1OCC(=O)N[C@@H](Cc1ccccc1)[C@@H](O)C[C@H](Cc1ccccc1)NC(=O)[C@H](C(C)C)N1CCCNC1=O` [LOPINAVIR] belongs > 1000 nM.

For the next experiment, the system named is Human immunodeficiency virus 1. Briefly: Antiviral activity against LPV resistant HIV1 harboring protease L10F/[…]I54V/V82A mutant infected in human MT4 cells assessed as reduction in p24 Gag protein production after 7 days by chemiluminescent enzyme immunoassay. It is filed as functional, organism-based. The settings on record: Human immunodeficiency virus 1, MT4, 168 h. In a few lines:
as §1
For the compound `CC(C)CN(C[C@@H](O)[C@H](Cc1ccccc1)NC(=O)O[C@H]1CCOC1)S(=O)(=O)c1ccc(N)cc1`, the EC50 was found to be 190 nM.
The same measure, in the same setting: to `CC(C)CN(C[C@@H](O)[C@H](Cc1cc(F)cc(F)c1)NC(=O)O[C@H]1CC2CO[C@H]3OCC[C@@H]1[C@@H]23)S(=O)(=O)c1ccc2nc(NC3CC3)sc2c1` (stereo partly drawn) belongs 2 nM; to `COC(=O)N[C@H](C(=O)N[C@@H](Cc1ccccc1)[C@@H](O)CN(Cc1ccc(-c2ccccn2)cc1)NC(=O)[C@@H](NC(=O)OC)C(C)(C)C)C(C)(C)C` [ATAZANAVIR], 29 nM; to `Cc1cccc(C)c1OCC(=O)N[C@@H](Cc1ccccc1)[C@@H](O)C[C@H](Cc1ccccc1)NC(=O)[C@H](C(C)C)N1CCCNC1=O` [LOPINAVIR], > 1000 nM.

The test system of a further experiment is Human immunodeficiency virus 1. Description: Antiviral activity against APV resistant HIV1 harboring protease L10F/M46I/I50V/I85V mutant infected in human MT4 cells assessed as reduction in p24 Gag protein production after 7 days by chemiluminescent enzyme immunoassay. It is filed as functional, organism-based. The settings on record: Human immunodeficiency virus 1, MT4, 168 h. The method, boiled down: as §1
As for `CC(C)CN(C[C@@H](O)[C@H](Cc1ccccc1)NC(=O)O[C@H]1CCOC1)S(=O)(=O)c1ccc(N)cc1`, the EC50 is > 1000 nM.
On the same count and under the same terms, then `CC(C)CN(C[C@@H](O)[C@H](Cc1cc(F)cc(F)c1)NC(=O)O[C@H]1CC2CO[C@H]3OCC[C@@H]1[C@@H]23)S(=O)(=O)c1ccc2nc(NC3CC3)sc2c1` (stereo partly drawn), with 0.32 nM; and `COC(=O)N[C@H](C(=O)N[C@@H](Cc1ccccc1)[C@@H](O)CN(Cc1ccc(-c2ccccn2)cc1)NC(=O)[C@@H](NC(=O)OC)C(C)(C)C)C(C)(C)C` [ATAZANAVIR], with 70 nM; and `Cc1cccc(C)c1OCC(=O)N[C@@H](Cc1ccccc1)[C@@H](O)C[C@H](Cc1ccccc1)NC(=O)[C@H](C(C)C)N1CCCNC1=O` [LOPINAVIR], with 390 nM.

Another experiment deals with Human immunodeficiency virus 1. Briefly: Resistance index, ratio of EC50 for antiviral activity against ATV resistant HIV1 harboring protease L23I/E34Q/K43I/M46I/I50L/G51A/L63P/A71V/V82A/T91A mutant infected in human MT4 cells to EC50 for antiviral activity against wild type HIV1 NL4-3 infected in human MT4 cells. It is filed as functional.
Details: not given
As to `CC(C)CN(C[C@@H](O)[C@H](Cc1ccccc1)NC(=O)O[C@H]1CCOC1)S(=O)(=O)c1ccc(N)cc1`, the “Ratio EC50” value worked out at 11.
As to `CC(C)CN(C[C@@H](O)[C@H](Cc1cc(F)cc(F)c1)NC(=O)O[C@H]1CC2CO[C@H]3OCC[C@@H]1[C@@H]23)S(=O)(=O)c1ccc2nc(NC3CC3)sc2c1` (stereo partly drawn), the “Ratio EC50” value amounted to 1.
On to `COC(=O)N[C@H](C(=O)N[C@@H](Cc1ccccc1)[C@@H](O)CN(Cc1ccc(-c2ccccn2)cc1)NC(=O)[C@@H](NC(=O)OC)C(C)(C)C)C(C)(C)C` [ATAZANAVIR], for which the “Ratio EC50” value is on record as >303.

The next experiment concerns Human immunodeficiency virus 1. Briefly: Resistance index, ratio of EC50 for antiviral activity against LPV resistant HIV1 harboring protease L10F/[…]I54V/V82A mutant infected in human MT4 cells to EC50 for antiviral activity against wild type HIV1 NL4-3 infected in human MT4 cells.
Details: not given
Type of experiment: functional.
As for `CC(C)CN(C[C@@H](O)[C@H](Cc1ccccc1)NC(=O)O[C@H]1CCOC1)S(=O)(=O)c1ccc(N)cc1`, the “Ratio EC50” value came to 2.
As for `CC(C)CN(C[C@@H](O)[C@H](Cc1cc(F)cc(F)c1)NC(=O)O[C@H]1CC2CO[C@H]3OCC[C@@H]1[C@@H]23)S(=O)(=O)c1ccc2nc(NC3CC3)sc2c1` (stereo partly drawn), the “Ratio EC50” value stood at 2.
Turning to `COC(=O)N[C@H](C(=O)N[C@@H](Cc1ccccc1)[C@@H](O)CN(Cc1ccc(-c2ccccn2)cc1)NC(=O)[C@@H](NC(=O)OC)C(C)(C)C)C(C)(C)C` [ATAZANAVIR], the “Ratio EC50” value stood at 9.

A further experiment has as its system Human immunodeficiency virus 1. Briefly: Resistance index, ratio of EC50 for antiviral activity against APV resistant HIV1 harboring protease L10F/M46I/I50V/I85V mutant infected in human MT4 cells to EC50 for antiviral activity against wild type HIV1 NL4-3 infected in human MT4 cells. Type of experiment: functional.
Details: not given
Turning to `CC(C)CN(C[C@@H](O)[C@H](Cc1ccccc1)NC(=O)O[C@H]1CCOC1)S(=O)(=O)c1ccc(N)cc1`, the “Ratio EC50” value is given as >11.
As to `CC(C)CN(C[C@@H](O)[C@H](Cc1cc(F)cc(F)c1)NC(=O)O[C@H]1CC2CO[C@H]3OCC[C@@H]1[C@@H]23)S(=O)(=O)c1ccc2nc(NC3CC3)sc2c1` (stereo partly drawn), the “Ratio EC50” value is 0.3.
The same measure, in the same setting: to `COC(=O)N[C@H](C(=O)N[C@@H](Cc1ccccc1)[C@@H](O)CN(Cc1ccc(-c2ccccn2)cc1)NC(=O)[C@@H](NC(=O)OC)C(C)(C)C)C(C)(C)C` [ATAZANAVIR] belongs 21.

For the origin of these results see ChEMBL document CHEMBL4190391 (J Med Chem, 2018).
